Measured values as given in ChEMBL document CHEMBL1152230, “Synthesis of (3,4-dimethoxyphenoxy)alkylamino acetamides as orexin-2 receptor antagonists” (Bioorg Med Chem Lett, 2008).
The source made the active and inactive calls. No cut-off for these calls is given here.

Key:
[1] = biological target: T1, Orexin receptor type 2 (Homo sapiens) (UniProt O43614); assay: Agonist activity at human OX2 receptor expressed in HEK293 cells assessed as effect on human orexin-A-stimulated calcium release by FLIPR assay; type: functional, cell-based
T1 sequence (whole entry): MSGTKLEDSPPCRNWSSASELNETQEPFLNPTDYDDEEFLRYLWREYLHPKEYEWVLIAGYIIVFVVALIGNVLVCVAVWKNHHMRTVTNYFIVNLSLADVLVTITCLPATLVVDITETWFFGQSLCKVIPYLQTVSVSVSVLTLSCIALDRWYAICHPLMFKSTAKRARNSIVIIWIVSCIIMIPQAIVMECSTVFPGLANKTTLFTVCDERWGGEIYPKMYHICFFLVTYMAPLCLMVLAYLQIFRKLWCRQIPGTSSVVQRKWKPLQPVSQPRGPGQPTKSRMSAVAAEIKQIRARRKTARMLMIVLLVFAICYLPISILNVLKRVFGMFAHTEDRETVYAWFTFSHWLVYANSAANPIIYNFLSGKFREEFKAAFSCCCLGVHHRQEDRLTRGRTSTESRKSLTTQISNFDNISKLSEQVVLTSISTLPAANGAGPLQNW

[2] = biological target: T2, Orexin receptor type 2 (Homo sapiens, UniProt O43614); assay: Antagonist activity at human OX2 receptor expressed in HEK293 cells assessed as inhibition of human orexin-A-stimulated calcium release by FLIPR assay; type: functional, cell-based
T2 sequence (O43614 whole entry): T1 sequence (whole entry)
Method in brief: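 HEK293/OX2-R cells, 20,000/well, were grown 24 h at 37 °C. They were loaded with Calcium 3 no-wash dye in HBSS/20 mM HEPES pH 7.5/BSA with 2.5 mM probenecid final, for 30 min at 37 °C, then 30-90 min at room temperature. FLIPR fluorescence was read for 125 s.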

Activity [1] | IC50 ([2]; read-out: pIC50 (converted)) [nM] | IC50 ([2]; read-out: IC50) [nM] | SMILES
inactive | 562 | – | COc1ccc(OCCN(CC(=O)NCC(C)C)Cc2ccc(F)cc2)cc1OC
inactive | 195 | – | COc1ccc(OCCN(CC(=O)NCc2ccccc2Cl)Cc2cccs2)cc1OC
inactive | 138 | – | COc1ccc(OCCN(CC(=O)NCc2ccccc2Cl)Cc2ccc(F)cc2)cc1OC
inactive | 51.3 | – | COc1ccc(OCCCN(CC(=O)NCc2ccccc2)Cc2ccccc2)cc1OC
inactive | 229 | – | COc1ccc(OCCN(CC(=O)NCC(C)C)Cc2ccc(F)c(F)c2)cc1OC
inactive | 25.1 | < 30 | COc1ccc(OCCN(CC(=O)NCc2ccccc2)Cc2ccccc2)cc1OC
inactive | 81.3 | – | COc1ccc(OCCN(CC(=O)NCc2ccccc2Cl)Cc2ccc(F)c(F)c2)cc1OC
inactive | 107 | – | COc1ccc(OCCCN(CC(=O)NCc2ccccc2)Cc2ccc(F)c(F)c2)cc1OC
inactive | 110 | – | COc1ccc(OCCN(CC(=O)NCc2ccccc2)Cc2cccs2)cc1OC
inactive | 19.5 | < 30 | COc1ccc(OCCN(CC(=O)NCc2ccccc2)Cc2ccc(F)cc2)cc1OC
inactive | 132 | – | COc1ccc(OCCCN(CC(=O)NCc2ccccc2)Cc2cccs2)cc1OC
inactive | 324 | – | COc1ccc(OCCN(CC(=O)NCC(C)C)Cc2cccs2)cc1OC
inactive | 151 | – | COc1ccc(OCCN(CC(=O)NCc2ccccc2Cl)Cc2ccccc2)cc1OC
inactive | 18.6 | < 30 | COc1ccc(OCCN(CC(=O)NCc2ccccc2)Cc2ccc(F)c(F)c2)cc1OC
inactive | 302 | – | COc1ccc(OCCN(CC(=O)NCC(C)C)Cc2ccccc2)cc1OC
